Here are results for 40 molecules from ChEMBL document CHEMBL2057102, “Aminothienopyridazine inhibitors of tau aggregation: evaluation of structure-activity relationship leads to selection of candidates with desirable in vivo properties” (Bioorg Med Chem, 2012).

Series [1] in a line: Inhibition of heparin-induced alexa red-labelled tau K18PL mutant aggregation after 6 hrs by thioflavin-T fluorescence assay. Also on record: species or system Homo sapiens. The method in brief: (§1)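 Heparin-induced fibrillization of tau K18 fragment (residues 244–369) carrying P301L, with tau at 20 μM in sodium acetate buffer. Fibril formation was read by thioflavin-T fluorescence. IC50 came from sigmoidal fitting of concentration-response data, each concentration in triplicate. Values are from a single fit, or the mean of 2 or more analyses where marked.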

The species entered for series [2] is Homo sapiens. In words: Inhibition of heparin-induced alexa red-labelled tau K18PL mutant aggregation after 6 hrs by thioflavin-T fluorescence assay relative to control. Put shortly:
as §1

The species entered for series [3] is Homo sapiens. In words: Inhibition of heparin-induced tau K18PL mutant aggregation assessed as soluble tau fragment level at 50 uM after 5 days by SDS-PAGE analysis. Put shortly:
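Secondary centrifugation assay. Heparin-induced K18 P301L tau fibrillization mixtures with compound at 50 μM were centrifuged. Soluble and insoluble fractions were analysed by SDS-PAGE to give the percentage of tau remaining soluble.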

Series [4] in a line: (§2) Drug uptake in B6C3F1 mouse brain at 5 mg/kg, ip after 1 hr. The arrangement: dose 5 mg/kg, route intraperitoneal. It is filed as ADME, organism-based. Conditions: B6C3F1, mouse, brain, read-out: Drug uptake. Put shortly:
(§3)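 Single i.p. dose of 5 mg/kg, sacrifice 1 h later. Perfused brain hemispheres were homogenized in 10 mM ammonium acetate pH 5.7 (50% w/v). EDTA plasma was taken. Brain homogenate or plasma was extracted with acetonitrile and analysed by LC-MS/MS (MRM) against matrix standard curves. Brain-to-plasma ratio was taken from total levels.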

Series [5] is described as follows: (§4) Drug uptake in B6C3F1 mouse plasma at 5 mg/kg, ip after 1 hr. Conditions: B6C3F1, mouse, plasma. The arrangement: dose 5 mg/kg, route intraperitoneal. It is filed as ADME, organism-based. Put shortly:
as §3

Series [6] relates to Mus musculus. In words: Ratio of drug level in brain to plasma in B6C3F1 mouse at 5 mg/kg, ip after 1 hr.
Series [7] deals with Brain. The series is described as §2. It is filed as ADME, organism-based. The arrangement: dose 5 mg/kg, route intraperitoneal. Conditions: mouse, in vivo, 1 h, BLD = below limit of detection. The method in brief: as §3
The test system of series [8] is Plasma. The description is as §4. It is filed as ADME, organism-based. Also on record: dose 5 mg/kg, route intraperitoneal. Conditions: mouse, in vivo, 1 h, BLD = below limit of detection. The method in brief: as §3
Series [9] relates to Brain. In words: Fraction unbound in mouse brain homogenate at 1 uM after 5 hrs by equilibrium dialysis. Type of series: ADME, tissue-based. Put shortly:
(§5)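 Rapid equilibrium dialysis. Compound at 1 μM in mouse plasma or brain homogenate, each diluted threefold with 100 mM sodium phosphate pH 7.4. Triplicate samples dialysed against the same buffer for 5 h at 37 °C with shaking. Both sides were matrix-matched, extracted with acetonitrile and run by LC-MS/MS. fu is buffer response over sample response; brain fu was corrected for tissue dilution.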
On the technique in general: Equilibrium dialysis compares concentrations on both sides of a semipermeable membrane.

The nature of series [10]: Ratio of fraction unbound in brain homogenate to plasma in mouse at 1 uM after 5 hrs by equilibrium dialysis. Type of series: ADME, tissue-based. The method in brief: as §5

One may read the IC50 as the concentration needed to halve the response being measured. Low values mean greater potency, high ones weaker potency. The inhibition is the change of the read-out against control, counted positive when it falls. For the molecule `O=C(O)c1nn(-c2ccc(F)cc2)c(=O)c2c1CSC2=O`, the half-maximal inhibitory concentration (IC50) in series [1] worked out at 2.5 µM. The molecule also gave an Imax in series [2] of 92%. Moreover, the inhibition in [3] came to 87%.
On the same counts, the results for `Nc1scc2c(C(=O)O)nn(-c3ccc(F)cc3)c(=O)c12` are 2 µM, 84% and 83%.
Consider `Nc1scc2c(C(=O)O)nn(-c3ccc(C(F)(F)F)cc3)c(=O)c12`, for which inhibition in series [1] was half-maximal at 19.9 µM (IC50). The molecule further yielded an Imax in series [2] of 88%. For the same molecule, the inhibition in series [3] came out at 83%.
Regarding `Nc1scc2c(C(=O)O)nn(-c3cccc(Cl)c3)c(=O)c12`, in [1], the midpoint of inhibition, the IC50, lay at 1.6 µM. In addition, the Imax in series [2] amounted to 92%. Besides, in series [3], the inhibition was 73%.
`CCOC(=O)c1c(C(=O)c2ccccc2)csc1N` came in with an Imax in series [2] of 29%. Besides, the inhibition in series [3] turned out to be 6.5%.
`CCOC(=O)c1nn(-c2ccccc2Cl)c(=O)c2c(N)scc12` yielded an IC50 in series [1] of 2 µM. Besides, the Imax in series [2] is 75%. For the same molecule, in series [3], the inhibition was determined as 71%.
In the case of `CC(C)n1nc(-c2ccccc2)c2csc(N)c2c1=O`, the half-maximal inhibitory concentration (IC50) in [1] was found to be 19.9 µM. This molecule also came in with an Imax in series [2] of 89%. Besides, the inhibition in series [3] is 92%.
Regarding `Cc1nn(-c2ccccn2)c(=O)c2c(N)scc12`, the IC50 in [1] was found to be 2 µM. Moreover, the Imax in series [2] was determined as 85%. Also, the inhibition in series [3] worked out at 78%. In addition, the concentration at 1 h in [4] was 7.5 ng/g; in [5], 61 ng/mL. Besides, the BPR in [6] is given as 0.116.
In turn, `CCOC(=O)c1nn(-c2ccc(C(F)(F)F)cc2)c(=O)c2c(N)scc12` returned an Imax in series [2] of 48%. Besides, the inhibition in series [3] came to 27%.
In turn, `Cc1nn(-c2ccc(Cl)cc2)c(=O)c2c(N)scc12` showed an IC50 in series [1] of 2 µM. Moreover, in series [2], the Imax came to 85%. Further, in [3], the inhibition came to 70%.
On the same counts, the results for `Cc1nn(C2CCCCC2)c(=O)c2c(N)scc12` are 31.6 µM, 65% and 86%.
The corresponding values for `Cc1nn(-c2cccnc2)c(=O)c2c(N)scc12` are 4 µM, 74% and 84%.
Consider `Nc1scc2c(C(=O)NC3CC3)nn(-c3ccccc3Cl)c(=O)c12`, for which the Imax in series [2] came to 68%. In series [3], the inhibition came to 44%.
In series [1], `Cc1n[nH]c(=O)c2c(N)scc12` displayed a concentration for half-maximal inhibition (IC50) of 8 µM. In addition, in series [2], the Imax came out at 87%. Further, in series [3], the inhibition was determined as 81%. In series [7], the Drug uptake result is on record as “BLD”. Also, the Cp result in series [8] was “BLD”.
On to `Nc1scc2c(C(=O)NC3CC3)nn(-c3ccc(C(F)(F)F)cc3)c(=O)c12`, for which the IC50 in series [1] is 6.3 µM. Moreover, the Imax in series [2] amounted to 64%. Also, the inhibition in series [3] was 83%.
The corresponding values for `CCOC(=O)c1nn(-c2ccc(Cl)cc2)c(=O)c2c(N)sc(Cl)c12` are 2 µM, 88% and 65%.
Turning to `CC(C)NC(=O)c1nn(-c2ccc(OC(F)(F)F)cc2)c(=O)c2c(N)scc12`, in series [1], inhibition was half-maximal at 15.8 µM (IC50). In series [2], the Imax was 67%. Also, the inhibition in [3] is 42%.
On the same counts, the results for `Cc1nn(CC(F)(F)F)c(=O)c2c(N)scc12` are 10 µM, 81% and 78%.
In turn, `CCOC(=O)c1nn(-c2ccc(Cl)cc2)c(=O)c2c(NC)scc12` showed an Imax in series [2] of 39%. Further, in [3], the inhibition was determined as 51%.
In series [1], `Nc1scc2c(C(=O)O)nn(-c3ccccc3Cl)c(=O)c12` returned a concentration for half-maximal inhibition (IC50) of 3.2 µM. Moreover, the Imax in [2] was 86%. In [3], the inhibition came out at 64%.
The corresponding values for `Cc1nn(C(C)C)c(=O)c2c(N)scc12` are 19.9 µM, 95% and 17%.
The corresponding values for `Nc1scc2c(C(=O)O)nn(-c3ccc(OC(F)(F)F)cc3)c(=O)c12` are 1.6 µM, 92% and 71%.
The corresponding values for `CC(C)NC(=O)c1nn(-c2cccc(Cl)c2)c(=O)c2c(N)scc12` are 3.2 µM, 82% and 73%.
`CC(C)NC(=O)c1nn(-c2ccc(Cl)cc2)c(=O)c2c1CSC2=O`: the IC50 in series [1] came to 10 µM. Moreover, the Imax in series [2] worked out at 96%. Further, the inhibition in series [3] was 85%. The concentration at 1 h in series [4] was found to be 16.3 ng/g; in series [5] it was 4700 ng/mL. Besides, in [6], the BPR turned out to be 0.0035.
Molecule `CCOC(=O)c1nn(-c2ccc(Cl)cc2)c(=O)c2c1C(O)NC2=O` (stereo not given) gave an Imax in series [2] of 57%. The inhibition in [3] was 15%.
The molecule `Nc1scc2c(C(=O)O)nn(-c3ccc(O)cc3)c(=O)c12` yielded a half-inhibitory concentration (IC50) in series [1] of 4 µM. This molecule displayed an Imax in series [2] of 84%. For the same molecule, the inhibition in series [3] worked out at 70%.
On the same counts, the results for `CCOC(=O)c1nn(-c2cccc(Cl)c2)c(=O)c2c(N)scc12` are 3.2 µM, 82% and 73%.
Turning to `CCOC(=O)c1nn(-c2ccc(O)cc2)c(=O)c2c(N)scc12`, the IC50 in series [1] worked out at 5 µM. This molecule showed an Imax in [2] of 81%. Further, the inhibition in series [3] stood at 69%.
Regarding `CCOC(=O)c1nn(-c2ccc(C(C)C)cc2)c(=O)c2c(N)scc12`, the Imax in [2] came out at 8%. The inhibition in series [3] was determined as 17%.
`CC(C)NC(=O)c1nn(-c2ccc(F)cc2)c(=O)c2c(N)scc12`: half-maximal inhibition in [1] (IC50) required 1.6 µM. The Imax in series [2] was determined as 89%. In addition, the inhibition in series [3] is 77%. Further, the values for the concentration at 1 h in series [4] and in [5] were 280 ng/g and 110 ng/mL, respectively. For the same molecule, the Fu in series [9] is reported as 2.9%. Besides, the Ratio in series [10] is on record as 1.3. In series [6], the BPR is recorded as 2.68.
As to `CC(C)c1ccc(-n2nc(C(=O)NC3CC3)c3csc(N)c3c2=O)cc1`, the concentration for half-maximal inhibition (IC50) in [1] came to 4 µM. The same molecule gave an Imax in series [2] of 82%. Besides, the inhibition in series [3] stood at 86%.
With `Cc1nn(Cc2ccccc2)c(=O)c2c(N)scc12`, the IC50 in series [1] worked out at 1.6 µM. The molecule further had an Imax in series [2] of 89%. For the same molecule, the inhibition in [3] turned out to be 73%. Moreover, the concentration at 1 h in series [4] is 48 ng/g; in series [5], 78 ng/mL. In series [9], the Fu was 5.1%. Also, in series [10], the Ratio is 0.77. Besides, the BPR in [6] was 0.6.
The molecule `CCOC(=O)c1nn(-c2ccc(OC(F)(F)F)cc2)c(=O)c2c(N)scc12` showed an Imax in [2] of 41%. In addition, the inhibition in series [3] came out at 29%.
Take `CCOC(=O)c1nn(-c2ccc(Cl)cc2)c(=O)c2c(N)sc(Br)c12`: inhibition in [1] was half-maximal at 4 µM (IC50). In addition, the Imax in [2] worked out at 92%. In [3], the inhibition was determined as 62%.
Turning to `CC(C)NC(=O)c1nn(-c2ccc(O)cc2)c(=O)c2c(N)scc12`, the IC50 in [1] turned out to be 15.8 µM. Also, the Imax in [2] came to 86%. The inhibition in series [3] was determined as 84%. The concentration at 1 h in series [4] amounted to 14.1 ng/g; in series [5], 150 ng/mL. In series [6], the BPR came to 0.098.
In series [1], `CCOC(=O)c1nn(-c2ccc(F)cc2)c(=O)c2c(N)scc12` returned a half-inhibitory concentration (IC50) of 1 µM. The Imax in series [2] was determined as 77%. Besides, the inhibition in series [3] is 63%.
`CCOC(=O)C1=NN(c2ccc(Cl)cc2)C(=O)C(C#N)C1C` (stereo not given) yielded an Imax in series [2] of 4.4%. Besides, the inhibition in series [3] is 21%.
As to `Nc1scc2c(C(=O)NCC(F)(F)F)nn(-c3ccc(F)cc3)c(=O)c12`, in series [1], the IC50 turned out to be 8 µM. In series [2], this molecule showed an Imax of 83%. Moreover, the inhibition in [3] was 75%. The concentration at 1 h in series [4] turned out to be 637 ng/g; in [5], 401 ng/mL. This molecule gave a Fu in series [9] of 3.2%. The Ratio in series [10] is recorded as 2.31. The BPR in series [6] is given as 1.59.
Take `Cc1nn(C)c(=O)c2c(N)scc12`: in [1], the IC50 was 2.5 µM. In [2], the Imax was found to be 82%. The inhibition in series [3] came to 76%. Further, the Drug uptake entry in series [7] was “BLD”. The molecule further displayed a concentration at 1 h in series [5] of 10 ng/mL.
`Nc1scc2c(-c3ccccc3)nn(CC(F)(F)F)c(=O)c12` came in with a half-maximal inhibitory concentration (IC50) in series [1] of 6.3 µM. This molecule registered an Imax in series [2] of 103%. For the same molecule, in series [3], the inhibition is 82%.
